First the molecules themselves.
B1: tRNA (parent)
chain: GUUCCGUUGGCGUAAUGGUAACGCGUCUCCCUCCUAAGGAGAAGACUGCGGGUUCGAGUCCCGUACGGAACG

Fewer inactive variants are shown than the library holds.

In the series the parent is B1. As to the kind of experiment: yeast fitness relative to wild type (ratio to wild type); higher = fitter; tRNA-Arg(CCU), competitive growth, 37 C, YPD. A digest of the protocol: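 For this measurement, the tRNA-Arg(CCU) gene was varied by chemical synthesis at a 3% per-site mutation rate across 69 sites, and each variant was placed at the native genomic locus in Saccharomyces cerevisiae. The pooled strains went through a 24-hour competition in YPD at 37°C in six parallel replicates, with amplicons from start and end populations read by 100-nucleotide paired-end sequencing. Darwinian fitness relative to wild type followed from the change in each genotype's frequency. Genotypes needed ≥ 100 starting reads, and estimates < 0.5 were set to 0.5.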
As for U19G C22U C31U A40U, the yeast fitness was 0.586.

Turning to A20C C61G, the yeast fitness is 0.747.

With A43C G50C A70U, the yeast fitness worked out at 0.574. To C22G U32C G58A belongs 0.654. To C4G U13A U54C belongs 0.548. For G9A A36C C49A C55U A57G A69U, the yeast fitness was not above 0.5. For the variant C4G G6C A40U A45G C55A, the yeast fitness was not above 0.5.

G17C A42G: the yeast fitness stood at 0.528.

With G10C A14U G25A C27U U53C C61U A70G, the yeast fitness is not above 0.5. Turning to A20G U59G, the yeast fitness was determined as 0.921. As to U13G G58A, the yeast fitness is 1.08. Turning to U7C G68U, the yeast fitness was 0.674. For G6C C33U A43G G58A C60U the value was 0.554. Consider G38C C49U C62U A69U, for which the yeast fitness is 0.819. For the variant C4A C62U, the yeast fitness was found to be 0.852. With A20G C49U, the yeast fitness was found to be 0.922.

On to A14U C49U G52A, for which the yeast fitness is not above 0.5. As for C29U A37G C49U, the yeast fitness worked out at 0.613. To C4G A14G A69U belongs 0.52; to C11A G23C G52C, 0.57. To G18A A20U C27G U47A belongs not above 0.5; to U8G A20G A37G G44A A65C, not above 0.5; to A15U C30A C31U A45C C55G, not above 0.5. With G6A A43G U59C, the yeast fitness was determined as 0.595.

Consider U8A A14G C24G A45C U64A, for which the yeast fitness was not above 0.5.

As for U13A A15U G17C C61A, the yeast fitness was not above 0.5. For U16A U59A C62U the value was not above 0.5. For G12C U35G the value was 0.677.

Take G9C C11G C24U C31U U59A: the yeast fitness is not above 0.5.

Take U8C A20G C66A: the yeast fitness is not above 0.5. For C33G G63C the value was not above 0.5; for C5G A70G, 0.848; for U3G C30G C62U, not above 0.5. In the case of C11G A21G G44C C61A C62U C66U, the yeast fitness was not above 0.5. As for G23C C30U C34U G67C, the yeast fitness is not above 0.5. To C4G U7C C27A A43U U59G belongs not above 0.5. For U13C C22A C24A the value was not above 0.5; for C24G C27U U53A, not above 0.5. For C31A A57G G68A the value was not above 0.5. Consider G25C C31G C34G C61U, for which the yeast fitness is not above 0.5. To G12A C27G A70C belongs not above 0.5. To A15G C33G G50A belongs not above 0.5. To C5U A36G A45U belongs 1.01; to G9C G39C C55G C62G A65C, not above 0.5; to U19C G67U, 1.07. On to C11U U13A C27G C46A C49G, for which the yeast fitness was not above 0.5.

In the case of C4G C5U C49A A70C, the yeast fitness was determined as 0.529. As for C11U A37U C49G, the yeast fitness was not above 0.5. For C30A G68A the value was 0.862; for C11G A57C, 0.571. To C34G C60U belongs 0.536; to C11G G18C C49U, not above 0.5; to G12A C27G G48A, not above 0.5.

Regarding C5G C11A A15G G18A A42U, the yeast fitness is not above 0.5. As for A36C A37C U53G A70C, the yeast fitness came out at 0.582. To A45G G68A belongs 0.973; to C5G C66G G68C, not above 0.5; to U3A U7A A15C C55G, not above 0.5.

For the variant U3A C5U C22G U53G, the yeast fitness is not above 0.5. For U35A G56A the value was 0.817. To C5G U28C A70G belongs 0.641; to C33G U47A C61A C66U, not above 0.5. In the case of U8C U32C G48A, the yeast fitness turned out to be 0.591. For the variant A14G A15U G67U, the yeast fitness was not above 0.5. Turning to A36U G41C A45U C49U C60U, the yeast fitness was not above 0.5. For C24G C31G A45G C60G, the yeast fitness is not above 0.5. To C5A C62A belongs 0.743; to G6A A45G A70C, 0.856. For U2A C5U G41A the value was not above 0.5; for C22G A36U, 0.66. Consider U19A C29G A42C C46A C49G, for which the yeast fitness was not above 0.5.

As for C11U C24G, the yeast fitness stood at 0.614.

On to C5A A57U C61G, for which the yeast fitness was not above 0.5.

A21C C31A A65C: the yeast fitness is not above 0.5. On to U2C C4U C34U, for which the yeast fitness stood at 0.719. To A14U G23U G67C belongs not above 0.5.

Regarding C5U G9A U26C G67U, the yeast fitness is not above 0.5.

Take G17C C46U G50C C55A G63A C66U: the yeast fitness is not above 0.5. For C4G A36U G58A the value was not above 0.5; for A42U U64C, 1.05. For G12A A14G C30G C46A the value was 0.882; for U3A C30G C55U, 0.673. Turning to U8A U19C A21C G39C C61U, the yeast fitness is not above 0.5. To U2C A42G G63A belongs 0.543; to C11G G12C C49U C60G, not above 0.5. For U16G C34U C60A A70C the value was not above 0.5.

As to C4A C33A G39C G51C C62U A69C, the yeast fitness is not above 0.5. For C27U A43U C55U A69C the value was not above 0.5. For U26A C30U, the yeast fitness was 0.787. For the variant C27G A42G, the yeast fitness amounted to 0.607.

In the case of G10C A40G C62G, the yeast fitness is not above 0.5. Consider C31G U64G, for which the yeast fitness worked out at 0.714.

For the variant C5G A14U G25A G48C C61A, the yeast fitness came to 0.528.

As to C24A C31G C66A, the yeast fitness was not above 0.5. For C27G C30G C33G A37C G52C, the yeast fitness is not above 0.5. As for C30G C34U A57G C60U G68C, the yeast fitness is not above 0.5. C22G C27G C31G G41A C61G A69U: the yeast fitness was not above 0.5.

For the variant U2A C11G A21G A65G, the yeast fitness was not above 0.5. For C34U G44A C49A G56C C62A A65C the value was not above 0.5; for U8A A43C A65U, not above 0.5; for A20C G50A C62U, 1.13. C5G G25A A45C: the yeast fitness was found to be 0.705. For G6A G38C C66U the value was 0.532; for A15C C24G A45G G56A A69C, not above 0.5; for C5G C27A C31A A42C, not above 0.5.

As to C31G C46G, the yeast fitness came out at 1.04. To A45U G51C belongs 0.538; to A21C C27U G63A A65G, 0.505; to C5A A20C C22A A36C C55A A69U, not above 0.5. In the case of U13A G23C C61A C62A, the yeast fitness was 0.726. For the variant A21C C24U A36C, the yeast fitness is 0.592. For G9C G23A C34U C66G the value was not above 0.5; for U35A A36G G48A C49U, not above 0.5; for U8C G10A G23C C33U, 0.611. In the case of C5G A20U C31G, the yeast fitness was not above 0.5. Turning to C5G U35C G50C G56A A70U, the yeast fitness was not above 0.5.

Take G38A A70C: the yeast fitness came out at 0.942.

As to C5U U28A G41A, the yeast fitness was 0.534. To U16A U35C A45G G56C G63C belongs not above 0.5; to U7A A21U G41A U64A, not above 0.5; to U19G C27G C34A A42U, not above 0.5. For C5U C33G C34U G38C U47A the value was not above 0.5; for G18A A21U G48A, 0.571. To C5A G63C belongs 0.761; to C4U C5A U13A C31U C34U C55A G58A, not above 0.5; to C11U U35C A36U C46U, 0.75. Turning to G51A C61G, the yeast fitness was 0.588. For U3C G23C C62G the value was 0.535; for C11G C27U G56A A57G, not above 0.5.

Take C31A A43G G68A: the yeast fitness came out at 0.657. To G6C C22G U64A belongs not above 0.5. For U7A A14C C27U A45U G67A the value was not above 0.5; for U2G C49A A57C, not above 0.5. To G25C U32A C60A belongs not above 0.5. Take A15C A40G: the yeast fitness came to 0.729. With C34A A40C A42U A65U G67A, the yeast fitness was not above 0.5. On to C29A U32C U35A, for which the yeast fitness was not above 0.5. Take G9A C27U A43G: the yeast fitness was 0.588. Consider U16A A20U C24G C33G C61A G67C, for which the yeast fitness came out at 0.561. For U8C A14G C24G C31U C55A the value was not above 0.5; for C4G C5G A14U A20C C34G A37C C49U, 0.559. Consider G39A C49U C62U, for which the yeast fitness was found to be 0.664. For C46A U53C the value was 0.865; for G56A G58A, 0.907. For U2A C5G A14G C30G C46U the value was not above 0.5; for C4A U7A C31A, 0.678; for C4G U7G, 0.642. For the variant C24U C29U C49U G51U, the yeast fitness is not above 0.5. To U19A A45U U54G belongs 0.631; to A14U C24G G41A G44A U53A C66U, 0.533; to G12A U47C, 0.905. To C30U G39C U53A belongs not above 0.5; to C5G A37C A69C, 0.511; to C30U G63C, 0.757. To G6A C30G A57C G58C belongs not above 0.5; to C4A U59A, 0.664; to C5G U13C A21C, 0.585. As to C11G U13G C61U, the yeast fitness was not above 0.5. To C29U A45U belongs 0.928; to G23C C66U, 0.723; to U19C C22G C24A G39C A45C U47C, 0.721. To U13A U32C A65G belongs 0.705. For C5U C22U C33U U53A, the yeast fitness was not above 0.5. For U2G C30A the value was 0.709; for C33G A40G G51C C61U A65U, 0.667. To C4A A21G A45U A69U belongs 0.655; to A20U U47G C62G G68A, not above 0.5.

The values are drawn from the RNAGym collection of RNA variant scans (doi:10.1126/science.aae0568).
